Rev-erbA mod – modulators of Rev-erb alpha DNA binding, primary screen, biochemical, FITC-DNA, fluorescence polarization, uHTS | Rev-erbα–FITC-DNA binding, 90 min | activity, % at 10 µM | hit rate 0.79% among 370,000 | AID 1259318, 2017;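 active = activity above about 14%, limit read from the data; passing the limit was not always enough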
MsrA act – bovine MsrA enzyme activators, primary screen, biochemical, absorbance, HTS | Methionine sulfoxide reductase A (Bos taurus) | purified bovine MsrA, absorbance read-out | activation, % at 10.6 µM | hit rate 0.3% among 360,000; in the data active = activation above about 7.5%
ASAP1 GAP inh – inhibitors of human ASAP1 ArfGAP activity, primary screen, biochemical, fluorescence polarization | Arf-GAP with SH3 domain, ANK repeat and PH domain-containing protein 1 (Homo sapiens), … | ASAP1-stimulated ARF1 GTP hydrolysis, GDP FP detection | inhibition, % at 16.5 µM | hit rate 0.19% among 360,000 | AID 624377, 2012; in the data active = inhibition above about 25%
Target sequence (Q9ULH1 325-724 limits assumed): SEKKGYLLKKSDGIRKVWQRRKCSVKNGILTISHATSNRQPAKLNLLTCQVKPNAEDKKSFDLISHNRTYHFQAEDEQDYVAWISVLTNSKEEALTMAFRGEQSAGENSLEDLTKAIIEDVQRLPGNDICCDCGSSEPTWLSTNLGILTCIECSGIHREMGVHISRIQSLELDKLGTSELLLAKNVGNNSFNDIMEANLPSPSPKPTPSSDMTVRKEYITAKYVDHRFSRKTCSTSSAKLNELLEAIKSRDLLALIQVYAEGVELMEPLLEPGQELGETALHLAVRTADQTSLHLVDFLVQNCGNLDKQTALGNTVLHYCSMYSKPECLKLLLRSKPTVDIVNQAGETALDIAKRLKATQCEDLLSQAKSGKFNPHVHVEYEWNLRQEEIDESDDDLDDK
ARFGAP1 inhibitor – inhibitors of rat ARFGAP1 GAP activity, primary screen, biochemical, fluorescence polarization, GDP tracer | hit rate 0.26% among 360,000 | inhibition, % at 16.5 µM | ADP-ribosylation factor GTPase-activating protein 1 (Rattus norvegicus), Q62848 | Arfgap1-stimulated ARF1 GTP hydrolysis, GDP FP detection | AID 651572, 2012;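 active = inhibition above a per-plate limit, mean inhibition of low control wells plus 3 SD, cut at about 25% in these data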
Target sequence (Q62848 1-136 limits assumed): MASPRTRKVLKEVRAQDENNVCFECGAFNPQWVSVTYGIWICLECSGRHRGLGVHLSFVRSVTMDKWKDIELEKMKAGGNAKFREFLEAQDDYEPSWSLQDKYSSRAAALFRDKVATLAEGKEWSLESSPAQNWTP
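System: truncated rat Arfgap1 GAP domain / Benchmarks: high control wells lacking Arfgap1, low control full reaction with DMSO / Times: compound-enzyme preincubation 20 min, reaction 120 min, detection 60 min, 25 °C / Repeats: one replicate per compound / Also added: human ARF1(Δ1-17)-GTP substrate / Measured by: Tracer-displacement fluorescence polarization with EDTA stop, 620/688 nm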
sPLA2-III inh – human group III sPLA2 inhibitors, primary screen, biochemical, QFRET, BODIPY PC-A2 liposome substrate; Group 3 secretory phospholipase A2 (Homo sapiens), Q9NZ20; QFRET BODIPY PC-A2 liposome hydrolysis, fluorescence; inhibition, % at 12.2 µM; hit rate 0.56% among 370,000;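 active = inhibition above mean plus 3 SD of compounds lying within the high and low control bounds, cut at about 19% in these data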
MsrA inhibitor – bovine MsrA enzyme inhibitors, primary screen, biochemical, absorbance, HTS. Methionine sulfoxide reductase A (Bos taurus). hit rate 0.75% among 360,000. inhibition, % at 15.5 µM. purified bovine MsrA, absorbance read-out; in the data active = inhibition above about 4.5%
MsrA act confirm – bovine MsrA activators, retest, confirmation, biochemical, absorbance, HTS; activation, % at 10.6 µM; hit rate 12% among 1,000; shares compounds with MsrA act; purified bovine MsrA, absorbance read-out; in the data active = activation above about 4%;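 also: enzyme coupled to thioredoxin and thioredoxin reductase with NADPH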
Hits are given with their value; i = inactive; nt = no result given. An excerpt weighted towards active compounds, which were near 2.7% of everything screened.

SMILES	Rev-erbA mod	MsrA act	ASAP1 GAP inh	ARFGAP1 inhibitor	sPLA2-III inh	MsrA inhibitor	MsrA act confirm
COc1cccc(-c2nn3c(-c4ccccn4)nnc3s2)c1	i	i	i	i	i	i	nt
CC(/C=C/c1ccc(O)cc1)=NNc1ccccc1	i	i	i	i	i	i	nt
C=CCC[C@H](CCCCC)OC(=O)/C=C/[C@@H](O)[C@H](O)C[C@@H](O)CC=C	i	i	i	i	i	i	nt
CCN(CC)c1ccc(/C=N/NC(=O)c2cccc(S(=O)(=O)N3CCOCC3)c2)c(O)c1	i	i	i	i	i	i	nt
CCNC(=O)C1CCCN(C(=O)c2cnc3ccccc3n2)CC1 (centres undefined)	i	i	i	i	i	i	nt
CS(=O)(=O)N(Cc1ccccc1Cl)c1ccc(C(=O)NCc2ccccn2)cc1	i	i	i	i	i	i	nt
COc1ccc(N(CC(=O)NCc2ccc(C)cc2)S(=O)(=O)c2c(C)nn(C)c2C)cc1	i	9.7	i	i	i	i	i
COC(=O)c1[nH]c2ccc(F)cc2c1NS(=O)(=O)c1ccc(OC)cc1OC	i	i	i	i	i	i	nt
COc1ccccc1C(=O)NC(=S)Nc1ccccc1N1CCCC1	i	i	i	i	i	i	nt
O=C(Nc1ccccc1Br)C1CCCN1S(=O)(=O)c1cccc2nsnc12 (centres undefined)	i	14.5	i	i	i	i	i
O=C(Nc1cccc([N+](=O)[O-])c1)c1ccc([N+](=O)[O-])o1	i	9.8	i	i	i	i	5.7
COc1ccc(Cl)cc1NC(=O)NCC1CCN(Cc2cc(C)ccc2C)CC1	i	i	i	i	i	i	nt
COc1ccc(C(=O)OCCN(C)C2CN(Cc3cn(Cc4cccc(F)c4)nn3)S(=O)(=O)C2)cc1OC (centres undefined)	i	nt	nt	nt	i	nt	nt
COC(=O)c1ccc(/C=N/NC(=O)c2ccccc2Cl)cc1	i	i	i	i	i	i	nt
CCC(Oc1ccccc1OC)C(=O)Nc1ccc2c(c1)OCCO2 (centres undefined)	i	16	i	i	i	i	i
CCOC(=O)NC1(C(F)(F)F)C(=O)N(Cc2ccccc2)C2=C1C(=O)CC(C)(C)C2 (centres undefined)	i	12	i	i	i	i	i
O=C(CCc1ccccc1)N[C@H]1[C@@H](OC(=O)C2CC2)CCC[C@@]12C(=O)N(Cc1ccccc1)c1ccccc12	i	nt	nt	nt	i	nt	nt
COc1ccccc1NC(=O)CN(c1ccccc1)S(=O)(=O)c1ccccc1	i	i	i	i	i	i	nt
O=C(CCc1ccccc1)N[C@H]1[C@@H](OC(=O)c2cnccn2)CCC[C@]12C(=O)N(Cc1ccccc1)c1ccccc12	i	nt	nt	nt	i	nt	nt
CC1CCCCN1C(=O)CSc1nnc(-c2ccco2)n1C (centres undefined)	i	26	i	i	i	i	i
COC(=O)Cc1[nH]n(-c2nc3ccccc3s2)c(=O)c1C(C)=Nc1ccc(Cl)cc1	i	8.2	i	i	i	i	i
COc1ccccc1NC(=O)c1ccccc1C(=O)O	i	i	i	i	i	i	nt
O=C(O)CSc1nnc(Cn2cnc3ccccc32)n1CCc1ccccc1	i	8.8	i	i	i	i	i
COc1ccc(C(=O)NNC(=S)NC(=O)c2cccc([N+](=O)[O-])c2)cc1	i	i	i	i	i	i	nt
CC(C)c1ccc(/C=N/NC(=O)c2ccccc2Cl)cc1	i	13	i	i	i	i	i
SMILES	Rev-erbA mod	MsrA act	ASAP1 GAP inh	ARFGAP1 inhibitor	sPLA2-III inh	MsrA inhibitor	MsrA act confirm
COc1ccc(-c2noc(CSc3nnc(-c4ccncc4)n3-c3ccc(F)cc3)n2)cc1OC	i	18	i	i	i	i	i
S=c1ncc2[nH]c(=S)[nH]c2[nH]1	nt	7.9	nt	nt	nt	nt	6.2
COc1ccc(OC)c(/C=N\NC(=O)c2cc3c(ccc4ccccc43)o2)c1	i	i	i	i	i	i	nt
CCOC(=O)CSc1nnc(-c2nnc(SCC(=O)OCC)n2CC)n1CC	i	7.7	i	i	i	i	i
O=C(O)C1C2CC(C(Br)C2Br)C1C(=O)O (centres undefined)	i	15	i	i	i	i	i
CCn1c(=O)n2n(c1=O)[C@]1(C=C(C)C2)CN(Cc2ccc(OC)cc2OC)C(NC(=O)c2ccccc2)=N1	i	nt	nt	nt	i	nt	nt
O=c1c2ccccc2sn1-c1ccc(F)cc1	i	12.3	i	i	i	i	8.3
CCc1ccc(C(O)(C(C)C)C(CN2CCOCC2)c2ccccc2)cc1 (centres undefined)	i	8.1	i	i	i	i	i
CN1CCN(NC(=S)NC2CCCC2)CC1	i	7.9	i	i	i	i	i
C[C@@H]1CN([C@@H](C)CO)C(=O)CCCn2cc(nn2)CO[C@H]1CN(C)C(=O)Nc1ccnc(N2CCOCC2)c1	i	nt	i	i	i	i	nt
CCOc1cc(C)c(Cl)cc1S(=O)(=O)NCc1ccc2c(c1)OCO2	i	7.8	i	i	i	i	i
CCOC(=O)c1[nH]c2ccc(OC)cc2c1NS(=O)(=O)c1ccc(OC)cc1OC	i	9.7	i	i	i	i	i
CC(=O)Nc1ccc(SC[C@H](Cc2ccccc2)N2CC[C@@H](O)CCC2=O)cc1	i	9.3	i	i	i	i	i
COc1cccc(C(=O)Nc2ccc(C(F)(F)F)n(C)c2=O)c1	i	i	i	i	i	i	nt
CCCC#Cc1ccc(CC[C@H]2O[C@H]3CC[C@H](CO)O[C@H]3C[C@H]2NC(=O)CN2CCOCC2)cc1	i	nt	nt	nt	i	nt	nt
CC(CN(C)Cc1ccccc1)OC(=O)c1cccs1 (centres undefined)	i	8.4	i	i	i	i	i
Cc1ccc(-c2nc(Nc3ccc(O)cc3)c3ccccc3n2)cc1	i	i	i	i	i	i	nt
CC(=O)OCC(=O)[C@@]1(O)[C@H](OC(C)=O)CC2C3CCC4=CC(=O)C=C[C@]4(C)[C@@]3(F)[C@@H](O)C[C@@]21C (some centres undefined)	i	nt	nt	nt	nt	nt	nt
COc1ccc(-c2nc(=S)[nH][nH]2)cc1OC	i	10	i	i	i	i	i
Cc1nnc(SCC(=O)NCCN2C(=O)CSC2=O)n1-c1ccccc1	i	i	i	i	i	i	nt
O=C(OCc1cn(Cc2cccc(F)c2)nn1)N1CCOCC1	i	nt	nt	nt	i	nt	nt
O=C(OCc1cn(Cc2ccc(F)cc2F)nn1)N1CCCC1	i	nt	nt	nt	i	nt	nt
CN(C(=O)c1cccc(NC(=O)Cc2cccc(NC(=O)C3CCN(C(=O)c4ccccc4)CC3)c2)c1)C1CC1	i	8.7	i	i	i	i	i
CSc1ccc(-c2nc(O)c3cnccn23)cc1	i	10	i	i	i	i	i
